The source made the active and inactive calls. No cut-off for these calls is given here.
Key:
[1] = biological target: T1, Free fatty acid receptor 1 (Homo sapiens, UniProt O14842); test: Agonist activity at human recombinant full length GPR40 overexpressed in human HEK293 cells assessed as increase in inositol phosphate accumulation in presence of terbium cryptate-labeled anti IP1/d2-labelled IP1 measured after 120 mins by HTRF assay relative to AMG837; format: functional, cell-based; conditions: filed as agonist
T1 sequence (O14842 whole entry): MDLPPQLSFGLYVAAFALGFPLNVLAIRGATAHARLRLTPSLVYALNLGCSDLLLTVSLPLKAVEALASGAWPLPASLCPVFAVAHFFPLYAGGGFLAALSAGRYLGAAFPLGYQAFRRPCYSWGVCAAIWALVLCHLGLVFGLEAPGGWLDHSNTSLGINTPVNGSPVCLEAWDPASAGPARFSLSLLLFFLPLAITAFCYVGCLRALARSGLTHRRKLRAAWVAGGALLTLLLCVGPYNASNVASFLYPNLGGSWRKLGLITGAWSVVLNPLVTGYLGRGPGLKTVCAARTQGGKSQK
Procedure, shortened: (§1)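 HEK293 hGPR40 cells (20K/well) were cultured overnight, washed, and held in IP1 stimulation buffer. IP-1 was measured by competitive HTRF immunoassay with terbium cryptate anti-IP1 mAb and d2-labelled IP1.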

[2] = biological target: T1, Free fatty acid receptor 1; test: Agonist activity at human recombinant full length GPR40 overexpressed in human HEK293 cells assessed as increase in intracellular calcium level measured over 3 mins by calcium 4 dye based FLIPR assay relative to 100 uM linoleic acid; format: functional, cell-based; conditions: filed as agonist
Procedure, shortened: (§2)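 HEK293 cells overexpressing hGPR40 (25K/well) were cultured overnight in DMEM/F12 with 0.2% FBS and geneticin. Compound was tested at 40 μM–0.1 nM final (20-point, 1% DMSO), and FLIPR fluorescence was read over 3 min.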

[3] = biological target: Free fatty acid receptor 1 (Mus musculus) (UniProt Q76JU9); test: Agonist activity at Prolink-tagged mouse GPR40 fused with EA-tagged beta-arrestin expressed in human U2OS cells assessed as induction of beta-arrestin recruitment measured after 90 mins by beta-galactosidase based PathHunter assay relative to control; format: cell-based; conditions: filed as agonist
Chain of Free fatty acid receptor 1 (Mus musculus) (Q76JU9 whole entry, the tested form may be a part): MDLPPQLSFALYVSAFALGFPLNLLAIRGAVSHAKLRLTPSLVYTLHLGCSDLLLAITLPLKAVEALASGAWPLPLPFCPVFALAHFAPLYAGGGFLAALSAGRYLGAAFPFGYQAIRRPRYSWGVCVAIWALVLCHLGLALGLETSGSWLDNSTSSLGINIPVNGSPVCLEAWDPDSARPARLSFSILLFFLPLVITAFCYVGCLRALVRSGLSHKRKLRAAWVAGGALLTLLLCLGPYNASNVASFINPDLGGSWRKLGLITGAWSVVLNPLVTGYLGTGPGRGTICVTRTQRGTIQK
Procedure, shortened: (§3)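 PathHunter β-gal complementation. Cells were incubated overnight at 5000/well in medium with 1% heat-inactivated FBS. Compound was added as a 20-point 2-fold series from a top final of 100 μM (1% DMSO) for 90 min at 37 °C, followed by detection reagents and chemiluminescence read after 1 h at rt.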

[4] = biological target: Free fatty acid receptor 1 (Rattus norvegicus) (UniProt Q8K3T4); test: Agonist activity at Prolink-tagged rat GPR40 fused with EA-tagged beta-arrestin expressed in human U2OS cells assessed as induction of beta-arrestin recruitment measured after 90 mins by beta-galactosidase based PathHunter assay relative to control; format: cell-based; conditions: filed as agonist; procedure, shortened: as §3
Chain of Free fatty acid receptor 1 (Rattus norvegicus) (Q8K3T4 whole entry, the tested form may be a part): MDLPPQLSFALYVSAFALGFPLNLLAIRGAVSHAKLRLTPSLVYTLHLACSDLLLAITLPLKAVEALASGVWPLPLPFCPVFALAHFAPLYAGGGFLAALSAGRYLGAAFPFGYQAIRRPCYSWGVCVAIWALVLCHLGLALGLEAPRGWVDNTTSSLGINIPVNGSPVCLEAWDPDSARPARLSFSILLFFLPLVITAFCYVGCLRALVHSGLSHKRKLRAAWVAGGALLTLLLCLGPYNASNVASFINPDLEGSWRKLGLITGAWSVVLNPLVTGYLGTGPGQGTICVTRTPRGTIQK

[5] = biological target: Free fatty acid receptor 1 (Rattus norvegicus, UniProt Q8K3T4); test: Agonist activity at Prolink-tagged rat GPR40 fused with EA-tagged beta-arrestin expressed in human U2OS cells assessed as induction of beta-arrestin recruitment measured after 90 mins by beta-galactosidase based PathHunter assay; format: cell-based; procedure, shortened: as §3
Chain of Free fatty acid receptor 1 (Rattus norvegicus, UniProt Q8K3T4) (Q8K3T4 whole entry, the tested form may be a part): as above

[6] = biological target: T2, Peroxisome proliferator-activated receptor gamma (Homo sapiens) (UniProt P37231); test: Displacement of [3H]-[…] from PPARgamma (unknown origin) expressed in baculovirus infected Sf9 insect cells upto 30 uM measured after 10 hrs by microbeta scintillation counting analysis; conditions: dose microM <=30, time 10.0 hrs
T2 sequence (whole entry): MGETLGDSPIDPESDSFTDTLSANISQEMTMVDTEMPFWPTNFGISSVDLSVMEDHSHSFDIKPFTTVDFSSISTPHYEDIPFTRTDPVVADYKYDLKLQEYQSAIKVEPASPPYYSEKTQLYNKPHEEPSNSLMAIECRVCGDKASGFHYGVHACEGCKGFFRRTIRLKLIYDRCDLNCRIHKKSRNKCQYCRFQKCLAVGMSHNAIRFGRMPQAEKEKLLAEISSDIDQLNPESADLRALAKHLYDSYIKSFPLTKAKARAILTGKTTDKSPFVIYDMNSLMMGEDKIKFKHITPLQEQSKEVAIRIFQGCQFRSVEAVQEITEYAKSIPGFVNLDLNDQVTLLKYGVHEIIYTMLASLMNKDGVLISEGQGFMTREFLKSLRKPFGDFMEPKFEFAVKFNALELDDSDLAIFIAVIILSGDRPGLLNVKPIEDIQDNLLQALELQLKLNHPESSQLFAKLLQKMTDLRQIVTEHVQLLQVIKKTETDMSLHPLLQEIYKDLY
Procedure, shortened: (§4)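 Scintillation proximity assay. Sf9 lysates with baculovirus-expressed PPARα (0.3 μg), PPARδ (0.5 μg) or PPARγ (1.25 μg), each with RXRα, were bound via biotinylated DR2 oligo (0.126 nM) to streptavidin yttrium silicate beads. Buffer was HEPES pH 7.8 with KCl, MgCl2, DTT, CHAPS, 14% glycerol and salmon sperm DNA. A 3H reference agonist ligand was used, with 11 compound concentrations, for 10 h. Nonspecific binding was defined with 10000 nM unlabeled reference. Ki was derived from IC50.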

[7] = biological target: T3, Peroxisome proliferator-activated receptor alpha (Homo sapiens) (UniProt Q07869); test: Displacement of [3H]-[…] from PPARalpha (unknown origin) expressed in baculovirus infected Sf9 insect cells upto 30 uM measured after 10 hrs by microbeta scintillation counting analysis; conditions: dose microM <=30, time 10.0 hrs; procedure, shortened: as §4
T3 sequence (whole entry): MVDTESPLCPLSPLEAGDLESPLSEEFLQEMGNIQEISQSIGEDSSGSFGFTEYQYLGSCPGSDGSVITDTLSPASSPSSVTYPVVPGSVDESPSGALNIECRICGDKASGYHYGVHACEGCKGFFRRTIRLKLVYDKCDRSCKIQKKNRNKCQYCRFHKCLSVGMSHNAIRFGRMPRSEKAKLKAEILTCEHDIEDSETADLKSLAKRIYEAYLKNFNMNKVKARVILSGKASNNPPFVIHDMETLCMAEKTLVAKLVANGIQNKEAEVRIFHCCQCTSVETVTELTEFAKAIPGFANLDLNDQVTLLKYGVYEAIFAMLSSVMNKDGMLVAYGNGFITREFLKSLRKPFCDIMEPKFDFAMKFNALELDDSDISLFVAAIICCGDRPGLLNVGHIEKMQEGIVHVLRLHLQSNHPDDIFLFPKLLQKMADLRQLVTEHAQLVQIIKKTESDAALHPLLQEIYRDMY

[8] = biological target: T1, Free fatty acid receptor 1; test: Agonist activity at human recombinant full length GPR40 overexpressed in human HEK293 cells assessed as increase in inositol phosphate accumulation in presence of terbium cryptate-labeled anti IP1/d2-labelled IP1 measured after 120 mins by HTRF assay; format: functional, cell-based; procedure, shortened: as §1
[9] = biological target: T1, Free fatty acid receptor 1; test: Displacement of [3H]-TAK-875 from human recombinant full-length GPR40 expressed in human HEK293 cell membrane incubated for 2 hrs by solid scintillation counting method; format: cell membranes
[10] = biological target: T1, Free fatty acid receptor 1; test: Agonist activity at human recombinant full length GPR40 overexpressed in human HEK293 cells assessed as increase in intracellular calcium level measured over 3 mins by calcium 4 dye based FLIPR assay; format: functional, cell-based; procedure, shortened: as §2
[11] = biological target: T1, Free fatty acid receptor 1; test: Agonist activity at human recombinant full-length Prolink-tagged GPR40 fused with EA-tagged beta-arrestin expressed in human HEK293 cells assessed as induction of beta-arrestin recruitment measured after 90 mins by beta-galactosidase based PathHunter assay relative to control; format: cell-based; conditions: filed as agonist; procedure, shortened: as §3
[12] = biological target: T4, Peroxisome proliferator-activated receptor delta (Homo sapiens) (UniProt Q03181); test: Displacement of [3H]-[…] from PPARdelta (unknown origin) expressed in baculovirus infected Sf9 insect cells upto 30 uM measured after 10 hrs by microbeta scintillation counting analysis; conditions: dose microM <=30, time 10.0 hrs; procedure, shortened: as §4
T4 sequence (whole entry): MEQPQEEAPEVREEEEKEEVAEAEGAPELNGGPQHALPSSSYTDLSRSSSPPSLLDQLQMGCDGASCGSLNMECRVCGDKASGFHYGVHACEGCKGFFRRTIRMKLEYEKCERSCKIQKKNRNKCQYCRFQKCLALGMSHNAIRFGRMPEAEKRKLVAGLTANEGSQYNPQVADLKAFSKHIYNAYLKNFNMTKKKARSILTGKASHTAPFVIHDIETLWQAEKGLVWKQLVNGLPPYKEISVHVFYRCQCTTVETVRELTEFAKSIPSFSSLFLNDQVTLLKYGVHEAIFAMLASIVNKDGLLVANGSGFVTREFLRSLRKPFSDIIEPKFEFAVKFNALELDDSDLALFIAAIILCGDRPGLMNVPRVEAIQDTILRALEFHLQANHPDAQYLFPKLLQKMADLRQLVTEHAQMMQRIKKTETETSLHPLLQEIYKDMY

[13] = biological target: T1, Free fatty acid receptor 1; test: Agonist activity at human recombinant full-length Prolink-tagged GPR40 fused with EA-tagged beta-arrestin expressed in human HEK293 cells assessed as induction of beta-arrestin recruitment measured after 90 mins by beta-galactosidase based PathHunter assay; format: cell-based; procedure, shortened: as §3
[14] = biological target: Free fatty acid receptor 1 (Mus musculus, UniProt Q76JU9); test: Agonist activity at Prolink-tagged mouse GPR40 fused with EA-tagged beta-arrestin expressed in human U2OS cells assessed as induction of beta-arrestin recruitment measured after 90 mins by beta-galactosidase based PathHunter assay; format: cell-based; procedure, shortened: as §3
Chain of Free fatty acid receptor 1 (Mus musculus, UniProt Q76JU9) (Q76JU9 whole entry, the tested form may be a part): as the sequence (Q76JU9 whole entry, the tested form may be a part) above

[15] = Protein binding in plasma (unknown origin) by equilibrium dialysis method; format: ADME, cell-free; conditions: human, read-out: PPB
Procedure, shortened: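 Plasma protein binding measured by equilibrium dialysis.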

| SMILES | Emax [1] [%] | Emax [2] [%] | Emax [3] [%] | Emax [4] [%] | EC50 [5] [nM] | Activity [6] | Activity [7] | EC50 [8] [nM] | Ki [9] [nM] | EC50 [10] [nM] | Emax [11] [%] | Activity [12] | EC50 [13] [nM] | EC50 [14] [nM] | fraction unbound [15] |
| --- | --- | --- | --- | --- | --- | --- | --- | --- | --- | --- | --- | --- | --- | --- | --- |
| CC#C[C@@H](CC(=O)O)c1ccc(OCc2ccc(CN3CCC4(C=Cc5ccccc54)CC3)o2)cc1 | 127 | 59 | 121 | 117 | 4.2 | inactive | inactive | 22 | 20 | 1.6 | 121 | inactive | 62 | 2.1 | < 0.01 |
| CC#C[C@@H](CC(=O)O)c1ccc(OCc2ccc(CN3CCC4(CC3)CN(C)c3ccc(C(F)(F)F)cc34)cc2)cc1 | 275 | 42 | 158 | 154 | 0.59 | inactive | inactive | 4.7 | 2.7 | 14 | 139 | inactive | 2.9 | 0.5 | < 0.01 |
| O=C(O)CCc1ccc(OCc2ccc(CN3CCC4(C=Cc5ccccc54)CC3)cc2)cc1Cl | 265 | 59 | 116 | 108 | 540 | inactive | inactive | 86 | 200 | 140 | 133 | inactive | 740 | 110 | < 0.01 |
| CC#C[C@@H](CC(=O)O)c1ccc(OCc2ccc(CN3CCC4(CC3)CN(C)c3c(Cl)cccc34)cc2)cc1 | 378 | 42 | 141 | 138 | 0.89 | inactive | inactive | 11 | 3.5 | 17 | 147 | inactive | 3.3 | 0.59 | < 0.01 |
| CC#C[C@@H](CC(=O)O)c1ccc(OCc2ccc(CN3CCC4(CC3)CN(C)c3ccc(C)cc34)cc2)cc1 | 231 | 60 | 145 | 138 | 4.6 | inactive | inactive | 3.5 | 14 | 61 | 121 | inactive | 25 | 2 | < 0.01 |
| CC#C[C@@H](CC(=O)O)c1ccc(OCc2ccc(CN3CCC4(CC3)CN(C)c3ccc(OC)cc34)cc2)cc1 | 311 | 49 | 144 | 145 | 18 | inactive | inactive | 23 | 29 | 130 | 129 | inactive | 100 | 11 | < 0.01 |
| CC#C[C@H](CC(=O)O)c1ccc(OCc2ccc(CN3CCC4(C=Cc5ccccc54)CC3)cc2)cc1F | 160 | 61 | 113 | 112 | 420 | inactive | inactive | 190 | 410 | 440 | 102 | inactive | 680 | 120 | < 0.01 |
| CC#C[C@@H](CC(=O)O)c1ccc(OCc2nc(C)c(CN3CCC4(C=Cc5ccccc54)CC3)s2)cc1 | 112 | 62 | 118 | 112 | 17 | inactive | inactive | 10 | 59 | 11 | 114 | inactive | 58 | 3.8 | < 0.01 |
| CC#C[C@@H](CC(=O)O)c1ccc(OCc2ccc(CN3CCC4(C=Cc5ccccc54)CC3)c(C)c2)cc1 | 206 | 47 | 147 | 146 | 0.54 | inactive | inactive | 4.2 | 1.3 | 23 | 150 | inactive | 1.7 | 0.42 | < 0.01 |
| CC#C[C@@H](CC(=O)O)c1ccc(OCc2ccc(CN3CCC4(C=Cc5ccccc54)CC3)c(Cl)c2)cc1 | 193 | 47 | 149 | 161 | 1 | inactive | inactive | 4.9 | 1.5 | 32 | 150 | inactive | 3.3 | 0.83 | < 0.01 |
